The source made the active and inactive calls. No cut-off for these calls is given here.
Tests used:
[1] = Antioxidant activity assessed as trolox equivalents of AAPH radical scavenging activity at 20 uL preincubated for 10 mins followed by AAPH addition measured every min for 120 mins by ORAC-FL assay; type: functional
In short: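 Test compound diluted to 10 µM in 75 mM phosphate buffer (pH 7.4). It was pre-incubated with fluorescein (70 nM final) at 37 °C, then AAPH (40 mM solution) was added. Fluorescence (ex 485/em 520 nm) was read each minute for 120 min. […] Triplicates, at least three independent runs, mean ± SD.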

[2] = target: T1, Amyloid-beta precursor protein (Homo sapiens, UniProt P05067); test: Inhibition of self-induced aggregation of amyloid beta (1 to 42) (unknown origin) after 48 hrs by thioflavin T-based fluorescence method
T1 sequence (P05067 whole entry): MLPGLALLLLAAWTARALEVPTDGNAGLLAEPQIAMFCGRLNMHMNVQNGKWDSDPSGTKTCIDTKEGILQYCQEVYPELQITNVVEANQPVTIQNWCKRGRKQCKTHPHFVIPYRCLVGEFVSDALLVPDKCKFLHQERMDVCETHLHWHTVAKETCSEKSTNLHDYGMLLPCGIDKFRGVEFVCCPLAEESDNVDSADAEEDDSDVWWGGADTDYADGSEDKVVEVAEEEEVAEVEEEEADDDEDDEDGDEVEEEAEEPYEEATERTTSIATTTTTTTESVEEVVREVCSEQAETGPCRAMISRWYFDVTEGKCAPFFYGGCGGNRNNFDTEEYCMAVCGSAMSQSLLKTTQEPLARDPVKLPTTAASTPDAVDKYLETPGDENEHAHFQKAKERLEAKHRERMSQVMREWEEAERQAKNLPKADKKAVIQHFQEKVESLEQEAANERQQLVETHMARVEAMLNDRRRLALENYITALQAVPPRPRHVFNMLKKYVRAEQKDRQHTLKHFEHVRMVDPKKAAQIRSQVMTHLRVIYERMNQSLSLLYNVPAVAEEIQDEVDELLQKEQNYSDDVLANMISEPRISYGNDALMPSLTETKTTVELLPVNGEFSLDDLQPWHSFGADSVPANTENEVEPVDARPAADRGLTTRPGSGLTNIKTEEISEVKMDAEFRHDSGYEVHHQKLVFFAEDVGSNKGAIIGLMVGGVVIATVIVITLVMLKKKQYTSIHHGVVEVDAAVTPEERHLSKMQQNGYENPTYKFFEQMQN

[3] = target: T1, Amyloid-beta precursor protein; test: Inhibition of self-induced aggregation of amyloid beta (1 to 42) (unknown origin) at 20 uM after 48 hrs by thioflavin T-based fluorescence method relative to control
In short: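 Aβ1-42 stock was in 1% ammonium hydroxide, diluted in 50 mM phosphate buffer (pH 7.4). Peptide (25 µM final) was incubated ± compound at 37 °C for 48 h, with peptide-free blanks. Samples were diluted in 50 mM glycine-NaOH (pH 8.0) with 5 µM ThT and read after 5 min (ex 450/em 485 nm). Inhibition = (1−IFi/IFc)×100 after background subtraction. At least three independent measurements, mean ± SD.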

[4] = Metal chelating activity assessed as Fe3+-compound complex formation at 20 uM after 30 mins by UV-Vis spectrophotometric method
[5] = target: T1, Amyloid-beta precursor protein; test: Potency index, ratio of curcumin IC50 to test compound IC50 for self-induced aggregation of amyloid beta (1 to 42) (unknown origin)
[6] = Metal chelating activity assessed as Zn2+-compound complex formation at 20 uM after 30 mins by UV-Vis spectrophotometric method
In short: (§1)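 UV-Vis absorption spectra were recorded for compound (20 µM final) alone or with CuSO4, FeSO4 or ZnCl2 (40 µM final) after 30 min. Medium was 20% (v/v) ethanol/buffer (20 mM HEPES, 150 mM NaCl, pH 7.4), at room temperature.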

[7] = Metal chelating activity assessed as Cu2+-compound complex formation by measuring shift in maximum absorption wavelength at 20 uM after 30 mins by UV-Vis spectrophotometric method; in short: as §1
[8] = Metal chelating activity assessed as Fe2+-compound complex formation by measuring shift in maximum absorption wavelength at 20 uM after 30 mins by UV-Vis spectrophotometric method; in short: as §1

Row | SMILES | Activity (umolequiv/umol) [1] | IC50 [2] | inhibition [3] | other results
1 | OB1Oc2ccc3ccc(O)cc3c2C=C1c1cc(O)cc(O)c1 | 5.34 | 4.9 µM | 78.7% | –
2 | COc1cc(/C=C/C(=O)O)ccc1O | 3.24 | – | – | –
3 | OB1Oc2ccc3cc(O)ccc3c2C=C1c1cc(O)cc(O)c1 | 5.87 | 8.9 µM | 70.3% | –
4 | CN(C)c1ccc2c3c(ccc2c1)OB(O)C(c1cc(O)cc(O)c1)=C3 | 5.27 | – | 32.4% | –
5 | OB1Oc2ccc3cc(O)ccc3c2C=C1c1ccc(O)c(O)c1 | 4.05 | 4.6 µM | 80.5% | –
6 | OB1Oc2ccc3cc(O)ccc3c2C=C1c1ccc(O)cc1 | 3.94 | – | 12.3% | –
7 | OB1Oc2ccc(O)cc2C=C1c1ccc(O)c(O)c1 | 4.09 | 17.5 µM | 58.8% | –
8 | COc1ccc(/C=C/c2cc(OC)cc(OC)c2)cc1 | 0.21 | – | – | –
9 | CN(C)c1ccc2c3c(ccc2c1)OB(O)C(c1ccc(O)cc1)=C3 | 2.41 | – | 0% | –
10 | OB1Oc2cc(O)ccc2C=C1c1cc(O)cc(O)c1 | 4.84 | 21.7 µM | 50.2% | –
11 | OB1Oc2ccc3ccc(O)cc3c2C=C1c1ccc(O)c(O)c1 | 4.55 | 3.4 µM | 82.8% | Activity [4]: inactive; Ratio IC50 [5]: 4; Activity [6]: inactive; Activity [7]: 355 nm; Activity [8]: 350 nm
12 | OB1Oc2ccc3ccccc3c2C=C1c1ccc(O)c(O)c1 | 2.7 | – | 43.7% | –
13 | CN(C)c1ccc2c3c(ccc2c1)OB(O)C(c1ccc(O)c(O)c1)=C3 | 4.88 | – | 49.5% | –
14 | Oc1ccc(/C=C/c2cc(O)cc(O)c2)cc1 | 5.33 | – | – | –
15 | OB1Oc2ccc3ccc(O)cc3c2C=C1c1ccc(O)cc1 | 4.45 | – | 20.5% | –
16 | OB1Oc2ccc3ccccc3c2C=C1c1cc(O)cc(O)c1 | 3 | 12.6 µM | 67.3% | –
17 | OB1Oc2ccc3ccccc3c2C=C1c1ccc(O)cc1 | 2.06 | – | 0% | –
